# From ChEMBL document CHEMBL3259625 (ACS Med Chem Lett, 2014)
# What was measured:
# [1] = tested on: Liver microsome; assay: (§1) Half life in human liver microsomes at 1 uM by LC-MS/MS analysis in presence of NADPH; format: ADME; settings: microsomes, 1 µM
# How it was run: (§2)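 Microsomal stability was measured in human, rat and mouse liver microsomes, with sunitinib run in parallel as the reference compound.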
# [2] = (§3) Half life in rat liver microsomes at 1 uM by LC-MS/MS analysis in presence of NADPH; format: ADME; settings: liver microsomes; how it was run: as §2
# [3] = tested on: Liver; assay: (§4) Half life in mouse liver microsomes at 1 uM by LC-MS/MS analysis in presence of NADPH; format: ADME; settings: microsomes, 1 µM; how it was run: as §2
# [4] = molecular target: Cytochrome P450 2D6 (Homo sapiens, UniProt P10635); assay: (§5) Inhibition of CYP2D6 in human liver microsomes assessed as bufuralol hydroxylation to 4'-hydroxybufuralol at 1 uM after 10 mins in presence of NADPH; format: ADME; settings: microsomes, 10 min, 1 µM
# [5] = molecular target: T1, Cytochrome P450 1A2 (Homo sapiens, UniProt P05177); assay: (§6) Inhibition of CYP1A2 in human liver microsomes assessed as phenacetin […] to acetaminophen at 1 uM after 10 mins in presence of NADPH; format: ADME; settings: microsomes, 10 min, 1 µM
# T1 sequence (P05177 whole entry): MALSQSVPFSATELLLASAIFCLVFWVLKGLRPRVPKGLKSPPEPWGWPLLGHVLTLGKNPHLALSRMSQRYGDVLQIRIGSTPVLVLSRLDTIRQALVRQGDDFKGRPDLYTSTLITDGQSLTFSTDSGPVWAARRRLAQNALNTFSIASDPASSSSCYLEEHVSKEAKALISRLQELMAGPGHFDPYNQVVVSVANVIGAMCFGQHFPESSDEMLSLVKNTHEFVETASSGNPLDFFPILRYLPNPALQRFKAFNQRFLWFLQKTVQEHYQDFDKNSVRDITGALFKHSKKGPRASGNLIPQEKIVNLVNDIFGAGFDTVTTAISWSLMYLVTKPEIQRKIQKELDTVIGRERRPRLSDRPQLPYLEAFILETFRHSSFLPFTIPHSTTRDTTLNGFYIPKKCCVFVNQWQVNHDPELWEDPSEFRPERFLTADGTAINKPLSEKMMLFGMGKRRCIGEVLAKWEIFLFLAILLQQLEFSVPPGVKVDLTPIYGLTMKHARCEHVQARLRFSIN
# [6] = tested on: Liver microsome; assay: as §3; format: ADME; settings: microsomes, 1 µM; how it was run: as §2
# [7] = molecular target: Cytochrome P450 2C9 (Homo sapiens, UniProt P11712); assay: (§7) Inhibition of CYP2C9 in human liver microsomes assessed as tolbutamide hydroxylation to hydroxytolbutamide at 1 uM after 10 mins in presence of NADPH; format: ADME; settings: microsomes, 10 min, 1 µM
# [8] = molecular target: Cytochrome P450 3A4 (Homo sapiens, UniProt P08684); assay: (§8) Inhibition of CYP3A4 in human liver microsomes assessed as midazolam hydroxylation to 1'-hydroxymidazolam at 1 uM after 10 mins in presence of NADPH; format: ADME; settings: microsomes, 10 min, 1 µM
# [9] = tested on: Trypanosoma cruzi; assay: Antitrypanosomal activity against trypomastigotes of Trypanosoma cruzi CA-I/72 infected in mouse C2C12 cells after 72 hrs; format: functional, organism-based; settings: CA-I/72, C2C12, 72 h
# How it was run: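 EC50 derived from dose–response curves against T. cruzi in infected mouse C2C12 myoblasts.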
# [10] = as §1; format: ADME; settings: liver microsomes; how it was run: as §2
# [11] = molecular target: CYP2D6 (Homo sapiens, UniProt P10635); assay: as §5; format: ADME; settings: liver microsomes, probe bufuralol
# [12] = molecular target: T2, CYP1A2 (Homo sapiens, UniProt P05177); assay: as §6; format: ADME; settings: liver microsomes, probe phenacetin
# T2 sequence (P05177 whole entry): T1 sequence (P05177 whole entry)
# [13] = molecular target: CYP2C9 (Homo sapiens, UniProt P11712); assay: as §7; format: ADME; settings: liver microsomes, probe tolbutamide
# [14] = as §4; format: ADME; settings: liver microsomes; how it was run: as §2
# [15] = molecular target: CYP3A4 (Homo sapiens, UniProt P08684); assay: as §8; format: ADME; settings: liver microsomes, probe midazolam
# CYP3A4, sequence (P08684 whole entry): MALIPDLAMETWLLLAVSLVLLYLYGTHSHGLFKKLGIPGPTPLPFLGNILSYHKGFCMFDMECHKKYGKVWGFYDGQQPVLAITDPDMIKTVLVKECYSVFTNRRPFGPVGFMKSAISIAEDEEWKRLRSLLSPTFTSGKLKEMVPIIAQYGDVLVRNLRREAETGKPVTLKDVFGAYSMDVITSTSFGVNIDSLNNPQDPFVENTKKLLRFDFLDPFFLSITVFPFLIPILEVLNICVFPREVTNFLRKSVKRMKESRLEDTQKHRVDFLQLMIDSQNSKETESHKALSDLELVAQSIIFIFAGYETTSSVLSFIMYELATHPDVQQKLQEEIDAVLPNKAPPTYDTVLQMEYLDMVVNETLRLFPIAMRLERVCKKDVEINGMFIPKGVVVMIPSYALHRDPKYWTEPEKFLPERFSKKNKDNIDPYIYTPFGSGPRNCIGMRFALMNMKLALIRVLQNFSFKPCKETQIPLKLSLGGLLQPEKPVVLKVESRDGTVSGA
# CYP2C9, sequence (P11712 whole entry): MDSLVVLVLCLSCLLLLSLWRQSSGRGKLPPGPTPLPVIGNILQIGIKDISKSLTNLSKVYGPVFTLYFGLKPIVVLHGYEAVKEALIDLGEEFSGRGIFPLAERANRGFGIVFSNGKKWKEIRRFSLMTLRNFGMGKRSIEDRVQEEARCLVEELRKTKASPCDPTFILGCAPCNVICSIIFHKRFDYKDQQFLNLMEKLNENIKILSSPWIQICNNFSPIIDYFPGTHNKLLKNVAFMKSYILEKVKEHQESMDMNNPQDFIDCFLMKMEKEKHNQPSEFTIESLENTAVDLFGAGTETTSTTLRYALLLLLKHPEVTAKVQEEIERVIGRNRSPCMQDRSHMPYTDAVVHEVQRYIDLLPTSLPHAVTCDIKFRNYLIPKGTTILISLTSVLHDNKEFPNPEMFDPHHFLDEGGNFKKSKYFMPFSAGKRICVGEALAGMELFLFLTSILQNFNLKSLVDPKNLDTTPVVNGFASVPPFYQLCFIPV
# CYP2D6, sequence (P10635 whole entry): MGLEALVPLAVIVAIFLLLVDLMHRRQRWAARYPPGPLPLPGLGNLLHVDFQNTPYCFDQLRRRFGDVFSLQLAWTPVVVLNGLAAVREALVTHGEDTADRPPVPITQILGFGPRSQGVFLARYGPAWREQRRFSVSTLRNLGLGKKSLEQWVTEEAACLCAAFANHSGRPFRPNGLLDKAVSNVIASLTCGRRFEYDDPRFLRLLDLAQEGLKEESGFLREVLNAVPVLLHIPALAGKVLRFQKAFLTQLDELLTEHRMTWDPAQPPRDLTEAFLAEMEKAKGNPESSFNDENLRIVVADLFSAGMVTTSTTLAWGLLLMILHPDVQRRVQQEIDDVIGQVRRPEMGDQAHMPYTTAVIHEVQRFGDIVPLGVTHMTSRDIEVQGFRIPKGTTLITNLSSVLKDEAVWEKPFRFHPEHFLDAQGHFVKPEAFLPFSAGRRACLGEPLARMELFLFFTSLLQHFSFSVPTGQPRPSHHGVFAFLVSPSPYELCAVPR
# Cytochrome P450 3A4, sequence (P08684 whole entry): as the sequence (P08684 whole entry) above
# Cytochrome P450 2C9, sequence (P11712 whole entry): as the sequence (P11712 whole entry) above
# Cytochrome P450 2D6, sequence (P10635 whole entry): as the sequence (P10635 whole entry) above
t1/2 [1],half-life at 1 µM [2],t1/2 [3],inhibition (INH) [4],inhibition (INH) [5],t1/2 [6],inhibition (INH) [7],inhibition (INH) [8],EC50 [9],half-life at 1 µM [10],"inhibition at 10 min, 1 µM [11]","inhibition at 10 min, 1 µM [12]","inhibition at 10 min, 1 µM [13]",half-life at 1 µM [14],"inhibition at 10 min, 1 µM [15]",Compound
18 min,20 min,27 min,,,,,,,,,,,,,O=C(N[C@H](Cc1c[nH]c2ccccc12)C(=O)Nc1ccncc1)c1ccc(-c2cccc(F)c2)cc1F
,39 min,,,,,,,2.9 nM,45 min,27%,-4%,92%,69 min,24%,O=C(N[C@H](Cc1c[nH]c2ccccc12)C(=O)Nc1ccncc1)c1ccc(-c2ccc(C(F)(F)F)c(F)c2)cc1F
,24 min,,,,,,,0.47 nM,8 min,74%,10%,96%,11 min,86%,O=C(N[C@H](Cc1c[nH]c2ccccc12)C(=O)Nc1ccncc1)c1ccc(N2CCN(c3cccc(C(F)(F)F)c3)CC2)cc1F

# The next lines start with the compound.
Compound,t1/2 [1],half-life at 1 µM [2],t1/2 [3],inhibition (INH) [4],inhibition (INH) [5],t1/2 [6],inhibition (INH) [7],inhibition (INH) [8],EC50 [9],half-life at 1 µM [10],"inhibition at 10 min, 1 µM [11]","inhibition at 10 min, 1 µM [12]","inhibition at 10 min, 1 µM [13]",half-life at 1 µM [14],"inhibition at 10 min, 1 µM [15]"
O=C(N[C@H](Cc1c[nH]c2ccccc12)C(=O)Nc1ccncc1)c1ccc(-c2cc(F)ccc2F)cc1F,17 min,,,47%,3%,17 min,92%,74%,1.3 nM,,,,,,
O=C(N[C@H](Cc1c[nH]c2ccccc12)C(=O)Nc1ccncc1)c1ccc(-c2ccc(F)c(F)c2)cc1F,18 min,,39 min,,,,,,,,,,,,
O=C(N[C@H](Cc1c[nH]c2ccccc12)C(=O)Nc1ccncc1)c1ccc(-c2ccc(OCc3ccc(F)cc3F)c(F)c2)cc1F,,30 min,,,,,,,0.6 nM,25 min,21%,-9%,84%,34 min,38%
O=C(N[C@H](Cc1c[nH]c2ccccc12)C(=O)Nc1ccncc1)c1ccc(-c2ccc(OCc3ccc(F)cc3)c(C(F)(F)F)c2)cc1F,,53 min,,,,,,,9.2 nM,29 min,-17%,-26%,41%,51 min,15%
